Laboratory results reported in ChEMBL document CHEMBL1121797, “Studies on chiral interactions of 1-(2,5-dimethoxy-4-methylphenyl)-2-aminopropane and the corresponding N-hydroxy metabolites with cytochrome P-450” (J Med Chem, 1981).

What was measured:
[1] = Initial rates of formation of metabolic intermediate Cytochrome P-450 at compound concentration of 30 uM; format: ADME
How it was run: (§1)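 Rabbit liver microsomes at 2 mg protein/mL with 0.1 mM EDTA, 37 °C, substrate 30 μM. Complex formation started with 0.4 mM NADPH and followed by dual-wavelength absorbance, 457 vs 500 nm. Initial rate is the initial slope, ΔA×10^4 per nmol P-450 per min. Extent is the plateau absorbance. Lag is the time from NADPH addition to first 457-nm chromophore. Triplicate or single runs.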

[2] = Extent rates of formation of metabolic intermediate Cytochrome P-450 at compound concentration of 30 uM; format: ADME; how it was run: as §1
[3] = Initial rates of formation of metabolic intermediate Cytochrome P-450 at compound concentration of 15-180 uM; format: ADME
How it was run: (§2)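 Rabbit liver microsomes at 2 mg protein/mL with 0.1 mM EDTA, 37 °C, NADPH-dependent. Substrate tested at several concentrations. ΔA457–500 nm followed against time. Rate is the initial slope per nmol P-450 per min; extent is the plateau absorbance. Runs disturbed by a transient 450-nm species were discarded.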

Cytochrome P450 2C19 = Cytochrome P450 2C19 (Homo sapiens, UniProt P33261); assay: Apparent binding affinity of compound (15.0-45.0 uM) in Cytochrome P450 binding; format: ADME, Oryctolagus cuniculus; details: read-out: Ks
[4] = Lag time between the addition of compound (30 uM) and the first appearance of chromophore; format: ADME; how it was run: as §1
[5] = Extent rates of formation of metabolic intermediate Cytochrome P-450 at compound concentration of 15-180 uM; format: ADME; how it was run: as §2

Sequence of Cytochrome P450 2C19 (P33261 whole entry): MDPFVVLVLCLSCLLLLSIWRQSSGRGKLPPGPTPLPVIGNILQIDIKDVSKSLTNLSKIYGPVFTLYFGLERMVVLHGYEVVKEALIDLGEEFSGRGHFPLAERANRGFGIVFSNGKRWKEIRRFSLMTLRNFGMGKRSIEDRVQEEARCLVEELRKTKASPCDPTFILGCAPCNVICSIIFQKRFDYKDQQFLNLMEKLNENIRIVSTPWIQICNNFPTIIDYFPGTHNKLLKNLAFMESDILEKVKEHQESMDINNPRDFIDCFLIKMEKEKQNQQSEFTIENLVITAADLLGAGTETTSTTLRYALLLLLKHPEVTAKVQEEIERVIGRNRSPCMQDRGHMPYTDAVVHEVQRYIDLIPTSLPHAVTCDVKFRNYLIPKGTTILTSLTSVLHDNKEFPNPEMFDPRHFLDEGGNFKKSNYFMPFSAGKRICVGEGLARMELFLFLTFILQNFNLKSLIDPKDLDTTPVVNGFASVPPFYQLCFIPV

Q: Which Rate [1] does the source give for `COc1cc(C[C@H](C)NO)c(OC)cc1C` here?
A: 211

Q: What about the Rate [2] of the same molecule?
A: 161

Q: What about the Rate [3] of the same molecule?
A: 66

Q: What about the Kd (Cytochrome P450 2C19) of the same molecule?
A: 68 µM

Q: What about the Lag time [4] of the same molecule?
A: 0 s

Q: What about the Rate [5] of the same molecule?
A: 34
